Reference: ChEMBL document CHEMBL1131301, “Tyrosine kinase inhibitors. 14. Structure-activity relationships for methylamino-substituted derivatives of 4-[(3-bromophenyl)amino]-6-(methylamino)-pyrido[3,4-d]pyrimidine (PD 158780), a potent and specific inhibitor of the tyrosine kinase activity of receptors for the EGF family of growth factors” (J Med Chem, 1998)
Values after ≈ are worked out from the molar mass of the structure shown.

Experiments:
Mus musculus [1] = assay: Weight change of EGFR tumor bearing mice at 25 mg/kg ip dose, days 1-15 administration; assay type: functional; conditions: route intraperitoneal
A-431 [2] = assay: Weight change in A431 tumor bearing mice at 12 mg/kg ip dose, days 7-21 administration; assay type: functional; conditions: route intraperitoneal
A-431 [3] = assay: Difference in days for treated (T) and control (C) A431 tumor fragments to reach 750 mg in mice at 12 mg/kg peroral dose, administration days 7-21; assay type: functional; conditions: route intraperitoneal, in the assay text read “intraperitoneal” for “peroral”
Method in brief: (§1)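 Nude mice (NCr nu/nu, 18-22 g) were randomized and implanted sc with tumor fragments in the right axilla on day 0. Tumor lines were A431 epidermoid, NIH 3T3 fibroblasts transfected with human EGFR, and MCF-7 breast. Dosing was ip or oral, by average cage weight, with 6 mice/dose group. Vehicle was 6% dimethylacetamide/94% 50 mM sodium lactate pH 4.0 (suspension), or isethionate salt in water.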

MCF7 [4] = assay: Net reduction in MCF-7 tumor burden between the first and last treatments in mice at 25 mg/kg ip dose, days 1-15 administration; assay type: functional; conditions: route intraperitoneal
Method in brief: (§2)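 NCr nu/nu nude mice (18-22 g) were randomized and implanted sc with A431 epidermoid, human-EGFR-transfected NIH 3T3 fibroblast, or MCF-7 breast tumor fragments in the right axilla on day 0. Dosing was ip or oral, by average cage weight, with 6 mice per dose group. Log net cell kill is the net reduction in tumor burden between the first and last treatments.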

Mus musculus [5] = assay: Difference in days for treated (T) and control (C) EGFR tumor fragments to reach 750 mg in mice at 25 mg/kg ip dose, administration days 1-15; assay type: functional; conditions: route intraperitoneal
[6] = target: T1, Epidermal growth factor receptor (Homo sapiens, UniProt P00533); assay: Inhibition of autophosphorylation of epidermal growth factor receptor in A431 cells in culture
MCF7 [7] = assay: Difference in days for treated (T) and control (C) MCF-7 tumor fragments to reach 750 mg in mice at 25 mg/kg ip dose, administration days 1-15; assay type: functional; conditions: route intraperitoneal
Mus musculus [8] = assay: Net reduction in EGFR tumor burden between the first and last treatments in mice at 400 mg/kg peroral dose, days 1-15 administration; assay type: functional; conditions: route oral; method in brief: as §2
[9] = Aqueous solubility ([…] degree C); assay type: physicochemical; conditions: water; read-out: S
A-431 [10] = assay: Difference in days for treated (T) and control (C) A431 tumor fragments to reach 750 mg in mice at 25 mg/kg peroral dose, administration days 7-21; assay type: functional; conditions: route oral
A-431 [11] = assay: Ratio of treated and control A431 median tumor mass*100% in mice at 25 mg/kg peroral dose, days 13-26 administration; assay type: functional, Mus musculus; conditions: route intraperitoneal, in the assay text read “intraperitoneal” for “peroral”; method in brief: as §1
[12] = target: Receptor tyrosine-protein kinase erbB-2 (Homo sapiens, UniProt P04626); assay: Inhibition of heregulin-dependent autophosphorylation of ErbB2 receptor in MDA-MB-453 cells; assay type: functional, cell-based
MCF7 [13] = assay: Ratio of treated and control MCF-7 median tumor mass*100% in mice at 25 mg/kg ip dose, days 1-15 administration; assay type: functional; conditions: route intraperitoneal; method in brief: as §1
A-431 [14] = assay: Net reduction in A431 tumor burden between the first and last treatments in mice at 12 mg/kg ip dose, days 7-21 administration; assay type: functional; conditions: route intraperitoneal; method in brief: as §2
Mus musculus [15] = assay: Net reduction in EGFR tumor burden between the first and last treatments in mice at 25 mg/kg ip dose, days 1-15 administration; assay type: functional; conditions: route intraperitoneal; method in brief: as §2
Mus musculus [16] = assay: Ratio of treated and control EGFR median tumor mass*100% in mice at 400 mg/kg peroral dose, days 1-15 administration; assay type: functional; conditions: route oral; method in brief: as §1
Mus musculus [17] = assay: Ratio of treated and control EGFR median tumor mass*100% in mice at 25 mg/kg ip dose, days 1-15 administration; assay type: functional; conditions: route intraperitoneal; method in brief: as §1
Mus musculus [18] = assay: Difference in days for treated (T) and control (C) EGFR tumor fragments to reach 750 mg in mice at 400 mg/kg peroral dose, administration days 1-15; assay type: functional; conditions: route oral
Insulin receptor = Insulin receptor (Homo sapiens, UniProt P06213); assay: Inhibition of insulin receptor(IR)
A-431 [19] = assay: WWeight change in A431 tumor bearing mice at 25 mg/kg ip dose, days 13-26 administration; assay type: functional; conditions: route intraperitoneal
SK-OV-3 [20] = assay: Difference in days for treated (T) and control (C) SKOV-3 tumor fragments to reach 750 mg in mice at 25 mg/kg ip dose, administration days 10-14,17-21,24-28; assay type: functional; conditions: route intraperitoneal
SK-OV-3 [21] = assay: Weight change in SKOV-3 tumor bearing mice at 25 mg/kg ip dose, days 10-14,17-21,24-28 administration; assay type: functional; conditions: route intraperitoneal
A-431 [22] = assay: Net reduction in A431 tumor burden between the first and last treatments in mice at 25 mg/kg ip dose, administration days 13-26; assay type: functional; conditions: route intraperitoneal; method in brief: as §2
[23] = Inhibition of Platelet-derived growth factor receptor (PDGFR)
MCF7 [24] = assay: Weight change in MCF-7 tumor bearing mice at 25 mg/kg ip dose, days 1-15 administration; assay type: functional
[25] = target: Fibroblast growth factor receptor (Homo sapiens, UniProt P22607+P11362+P22455+P21802); assay: Inhibition of fibroblast growth factor receptor(FGFR); assay type: protein assay
SK-OV-3 [26] = assay: Ratio of treated and control SKOV-3 median tumor mass*100% in mice at 25 mg/kg ip dose, days 10-14,17-21,24-28 administration; assay type: functional; conditions: route intraperitoneal
[27] = target: T1, Epidermal growth factor receptor; assay: Inhibit of phosphorylation of a tyrosine/glutamic acid copolymer by epidermal growth factor receptor prepared from human A431 carcinoma cell vesicles by immunoaffinity chromatography.
A-431 [28] = assay: Ratio of treated and control A431 median tumor mass*100% in mice at 12 mg/kg peroral dose, days 7-21 administration; assay type: functional; conditions: route intraperitoneal, in the assay text read “intraperitoneal” for “peroral”; method in brief: as §1
Mus musculus [29] = assay: Weight change of EGFR tumor bearing mice at 400 mg/kg peroral dose, days 1-15 administration; assay type: functional; conditions: route oral
[30] = target: T1, Epidermal growth factor receptor; assay: Inhibition of tyrosine/glutamic acid copolymer phosphorylation by epidermal growth factor receptor prepared of human A431
[31] = target: Proto-oncogene tyrosine-protein kinase Src (Homo sapiens, UniProt P12931); assay: Inhibition of c-Src tyrosine kinase
[32] = target: T1, Epidermal growth factor receptor; assay: Inhibition of EGF-dependent autophosphorylation of EGF-R in A431 cells

T1 sequence (P00533 whole entry, the tested form may be a part): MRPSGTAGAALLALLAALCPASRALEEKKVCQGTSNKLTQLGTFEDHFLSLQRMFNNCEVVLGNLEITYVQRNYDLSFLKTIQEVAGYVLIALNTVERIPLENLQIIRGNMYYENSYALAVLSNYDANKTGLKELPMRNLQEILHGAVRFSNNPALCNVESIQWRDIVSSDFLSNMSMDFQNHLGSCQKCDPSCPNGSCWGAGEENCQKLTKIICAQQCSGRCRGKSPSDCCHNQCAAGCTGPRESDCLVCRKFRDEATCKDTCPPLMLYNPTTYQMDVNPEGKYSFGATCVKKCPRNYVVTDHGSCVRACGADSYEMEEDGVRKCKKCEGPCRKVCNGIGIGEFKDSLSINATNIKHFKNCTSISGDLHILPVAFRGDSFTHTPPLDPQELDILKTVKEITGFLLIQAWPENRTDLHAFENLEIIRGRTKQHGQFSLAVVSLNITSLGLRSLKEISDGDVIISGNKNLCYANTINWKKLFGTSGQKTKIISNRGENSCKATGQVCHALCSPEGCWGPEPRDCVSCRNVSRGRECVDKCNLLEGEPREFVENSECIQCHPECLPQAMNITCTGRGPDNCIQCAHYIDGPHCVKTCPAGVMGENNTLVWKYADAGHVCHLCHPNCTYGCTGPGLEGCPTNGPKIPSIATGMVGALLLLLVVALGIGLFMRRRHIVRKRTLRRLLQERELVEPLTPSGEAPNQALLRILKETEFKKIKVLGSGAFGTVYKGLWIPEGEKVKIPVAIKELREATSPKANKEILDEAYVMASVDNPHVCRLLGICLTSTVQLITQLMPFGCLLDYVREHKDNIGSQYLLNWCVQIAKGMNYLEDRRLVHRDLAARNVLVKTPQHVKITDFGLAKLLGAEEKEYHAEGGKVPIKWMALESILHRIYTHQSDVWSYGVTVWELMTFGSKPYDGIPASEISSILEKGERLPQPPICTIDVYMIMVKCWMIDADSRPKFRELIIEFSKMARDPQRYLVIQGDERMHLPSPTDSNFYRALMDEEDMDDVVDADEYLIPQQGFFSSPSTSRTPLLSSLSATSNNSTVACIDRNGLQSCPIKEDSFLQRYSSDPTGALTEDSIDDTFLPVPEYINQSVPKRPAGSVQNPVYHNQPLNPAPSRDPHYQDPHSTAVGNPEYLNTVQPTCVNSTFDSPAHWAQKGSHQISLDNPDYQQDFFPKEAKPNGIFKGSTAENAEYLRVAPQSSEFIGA
Sequence of Proto-oncogene tyrosine-protein kinase Src (P12931 2-536 limits assumed): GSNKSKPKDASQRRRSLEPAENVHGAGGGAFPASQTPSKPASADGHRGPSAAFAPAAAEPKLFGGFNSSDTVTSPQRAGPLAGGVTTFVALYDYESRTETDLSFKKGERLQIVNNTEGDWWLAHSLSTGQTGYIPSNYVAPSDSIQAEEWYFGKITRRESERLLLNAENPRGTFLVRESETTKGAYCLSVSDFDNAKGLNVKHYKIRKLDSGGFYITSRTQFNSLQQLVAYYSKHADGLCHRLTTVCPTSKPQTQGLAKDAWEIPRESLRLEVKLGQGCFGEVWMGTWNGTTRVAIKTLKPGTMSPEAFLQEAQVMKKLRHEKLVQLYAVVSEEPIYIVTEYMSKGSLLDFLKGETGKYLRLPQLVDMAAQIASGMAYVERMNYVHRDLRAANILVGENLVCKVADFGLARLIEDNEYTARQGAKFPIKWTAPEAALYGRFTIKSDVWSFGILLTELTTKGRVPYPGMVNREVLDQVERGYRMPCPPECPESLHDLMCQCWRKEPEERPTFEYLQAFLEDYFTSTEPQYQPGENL
Sequence of Insulin receptor (P06213 28-758 limits assumed): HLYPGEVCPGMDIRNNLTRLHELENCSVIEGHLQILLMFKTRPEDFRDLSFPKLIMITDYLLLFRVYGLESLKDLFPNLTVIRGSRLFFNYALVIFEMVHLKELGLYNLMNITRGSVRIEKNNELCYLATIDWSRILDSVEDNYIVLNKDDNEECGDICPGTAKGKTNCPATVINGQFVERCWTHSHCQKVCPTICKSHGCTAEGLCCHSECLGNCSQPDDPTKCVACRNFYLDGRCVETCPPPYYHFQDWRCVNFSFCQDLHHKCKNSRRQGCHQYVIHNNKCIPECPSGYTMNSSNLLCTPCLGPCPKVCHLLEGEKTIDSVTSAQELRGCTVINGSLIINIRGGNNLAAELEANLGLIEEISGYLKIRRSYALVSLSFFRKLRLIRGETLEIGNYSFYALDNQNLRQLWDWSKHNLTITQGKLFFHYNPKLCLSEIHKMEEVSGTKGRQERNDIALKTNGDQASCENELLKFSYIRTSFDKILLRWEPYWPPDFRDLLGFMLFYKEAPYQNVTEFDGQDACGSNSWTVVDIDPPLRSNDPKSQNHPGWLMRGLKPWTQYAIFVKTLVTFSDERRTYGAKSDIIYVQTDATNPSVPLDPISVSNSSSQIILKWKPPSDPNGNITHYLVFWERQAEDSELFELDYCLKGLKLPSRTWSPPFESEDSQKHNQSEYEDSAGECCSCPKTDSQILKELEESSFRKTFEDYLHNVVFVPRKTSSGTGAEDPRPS
Sequence of Insulin receptor (P06213 763-1382 limits assumed): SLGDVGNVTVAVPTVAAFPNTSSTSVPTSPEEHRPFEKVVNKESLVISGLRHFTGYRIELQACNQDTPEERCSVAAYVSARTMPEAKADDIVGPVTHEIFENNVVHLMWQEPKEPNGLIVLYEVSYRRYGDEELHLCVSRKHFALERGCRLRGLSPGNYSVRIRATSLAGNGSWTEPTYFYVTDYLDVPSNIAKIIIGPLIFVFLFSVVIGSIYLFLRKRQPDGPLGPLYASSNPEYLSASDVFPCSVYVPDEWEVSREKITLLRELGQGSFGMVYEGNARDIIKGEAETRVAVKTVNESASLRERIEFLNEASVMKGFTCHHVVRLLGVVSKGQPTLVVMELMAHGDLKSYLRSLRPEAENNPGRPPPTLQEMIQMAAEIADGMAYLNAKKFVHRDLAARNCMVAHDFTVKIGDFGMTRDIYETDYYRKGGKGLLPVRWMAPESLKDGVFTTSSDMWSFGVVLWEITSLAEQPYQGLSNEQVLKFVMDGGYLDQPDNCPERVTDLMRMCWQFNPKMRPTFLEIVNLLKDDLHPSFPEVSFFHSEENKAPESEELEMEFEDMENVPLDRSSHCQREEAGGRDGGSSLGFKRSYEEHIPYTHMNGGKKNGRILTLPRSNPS
Sequence of Receptor tyrosine-protein kinase erbB-2 (P04626 whole entry): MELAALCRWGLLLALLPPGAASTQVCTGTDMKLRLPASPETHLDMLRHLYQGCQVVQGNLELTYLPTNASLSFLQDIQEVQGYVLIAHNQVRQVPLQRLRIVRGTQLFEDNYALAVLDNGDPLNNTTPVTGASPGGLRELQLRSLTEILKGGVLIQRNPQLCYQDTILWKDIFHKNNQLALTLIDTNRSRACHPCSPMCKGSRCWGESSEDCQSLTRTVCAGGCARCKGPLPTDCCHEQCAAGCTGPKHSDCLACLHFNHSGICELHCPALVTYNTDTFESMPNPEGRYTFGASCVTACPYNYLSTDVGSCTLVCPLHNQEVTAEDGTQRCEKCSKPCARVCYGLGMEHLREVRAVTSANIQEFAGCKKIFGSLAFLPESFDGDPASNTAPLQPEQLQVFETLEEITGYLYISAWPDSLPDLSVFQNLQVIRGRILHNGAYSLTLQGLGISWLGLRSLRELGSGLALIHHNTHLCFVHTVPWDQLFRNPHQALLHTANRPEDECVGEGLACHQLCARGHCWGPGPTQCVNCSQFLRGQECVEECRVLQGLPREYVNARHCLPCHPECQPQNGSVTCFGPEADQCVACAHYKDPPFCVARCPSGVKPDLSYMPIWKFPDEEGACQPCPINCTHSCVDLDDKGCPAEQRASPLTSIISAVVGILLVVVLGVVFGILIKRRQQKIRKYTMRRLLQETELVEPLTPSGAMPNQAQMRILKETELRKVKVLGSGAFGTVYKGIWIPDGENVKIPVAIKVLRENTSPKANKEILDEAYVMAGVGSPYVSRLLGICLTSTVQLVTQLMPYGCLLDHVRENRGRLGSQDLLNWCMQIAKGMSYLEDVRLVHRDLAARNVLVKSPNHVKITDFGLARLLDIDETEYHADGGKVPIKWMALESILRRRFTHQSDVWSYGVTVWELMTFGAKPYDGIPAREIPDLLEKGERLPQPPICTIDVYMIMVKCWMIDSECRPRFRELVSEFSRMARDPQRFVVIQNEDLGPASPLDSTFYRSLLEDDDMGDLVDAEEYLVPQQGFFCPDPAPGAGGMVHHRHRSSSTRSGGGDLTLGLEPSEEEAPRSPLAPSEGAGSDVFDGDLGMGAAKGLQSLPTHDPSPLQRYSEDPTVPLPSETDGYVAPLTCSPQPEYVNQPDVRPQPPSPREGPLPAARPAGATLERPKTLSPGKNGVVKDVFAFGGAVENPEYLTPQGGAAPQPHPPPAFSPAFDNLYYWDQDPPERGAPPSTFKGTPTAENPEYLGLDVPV

`Brc1cccc(Nc2ncnc3cnc(NCCN4CCOCC4)cc23)c1` gave a Weight change (Mus musculus [1]) of -1.3 g, a Weight change (A-431 [2]) of -0.2 g and a T-C (A-431 [3]) of 1.9 days. For the same molecule, the Net cell kill (MCF7 [4]) was -0.1 log10, the T-C (Mus musculus [5]) was 1.2 days and the IC50 [6] was 7.9 nM. The T-C (MCF7 [7]) was 11.7 days, the Net cell kill (Mus musculus [8]) was -1.1 log10 and the solubility [9] was 10 mM (≈ 4290 µg/mL). It also gave a T-C (A-431 [10]) of 2.1 days, a T/C (A-431 [11]) of 98% and an IC50 [12] of 219 nM. The T/C (MCF7 [13]) was 34%, the Net cell kill (A-431 [14]) was -0.7 log10 and the Net cell kill (Mus musculus [15]) was -1.2 log10. The T/C (Mus musculus [16]) was 15%, the T/C (Mus musculus [17]) was 77% and the T-C (Mus musculus [18]) was 2.8 days. For the same molecule, the IC50 (Insulin receptor) was over 50000 nM, the Weight change (A-431 [19]) was -1.1 g and the T-C (SK-OV-3 [20]) was 0 days. The Weight change (SK-OV-3 [21]) was -2.1 g, the Net cell kill (A-431 [22]) was -0.3 log10 and the IC50 [23] was over 50000 nM. For the same molecule, the Weight change (MCF7 [24]) was “Weight gain”, the IC50 [25] was over 50000 nM and the T/C (SK-OV-3 [26]) was 100%. It also gave an IC50 [27] of 0.65 nM, a T/C (A-431 [28]) of 93% and a Weight change (Mus musculus [29]) of -2 g. It also gave an IC50 [30] of 0.7 nM, an IC50 [31] of over 50000 nM and an IC50 [32] of 7.9 nM.
